Experimental findings from ChEMBL document CHEMBL1125678, “Quinazolineacetic acids and related analogues as aldose reductase inhibitors” (J Med Chem, 1991) are described below.

Assay [1] deals with Aldo-keto reductase family 1 member B1 (Bos taurus) (UniProt P16116). Kind of assay: In vitro inhibition of aldose reductase in partially purified bovine lens preparation at a concentration of 10e -7M. The method, boiled down: (§1)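 Enzyme from bovine lens, partially purified by the cited method with the final chromatographic step omitted. DL-Glyceraldehyde was the substrate. Test compounds were run in duplicate at 1×10⁻⁵, 1×10⁻⁶, 1×10⁻⁷ or 4×10⁻⁸ M. Values are % inhibition of enzymatic activity.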

Assay [2] shares this target. Kind of assay: In vitro inhibition of aldose reductase in partially purified bovine lens preparation at a concentration of 4*10e -8M. The method, boiled down: as §1
Assay [3] deals with Rattus norvegicus. Kind of assay: In vivo inhibition of galactitol accumulation in the diaphragm of rats fed 20% galactose for 4 day at 92 mg/kg/day dose. It counts as functional. The method, boiled down:
(§2)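 Male Sprague-Dawley rats (50–70 g) in groups of six were fed chow with 20% (w/w) galactose. Controls received 20% glucose instead. Test compound was mixed into the diet, and dose was calculated from actual food intake. Rats were killed by decapitation after 4 days. Result is % lowering of tissue galactitol versus galactose-fed controls, as the mean of six animals, compared by Dunnett's multiple comparison.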

Assay [4] relates to Rattus norvegicus. Kind of assay: In vivo inhibition of galactitol accumulation in the sciatic nerve of rats fed 20% galactose for 4 day at 92 mg/kg/day dose. Format: functional.
In assay [5] the test system is Rattus norvegicus. Description: In vivo inhibition of galactitol accumulation in the diaphragm of rats fed 20% galactose for 4 day at 101 mg/kg/day dose. Format: functional. The essentials: as §2
The test system of assay [6] is Rattus norvegicus. Description: In vivo inhibition of galactitol accumulation in the sciatic nerve of rats fed 20% galactose for 4 day at 101 mg/kg/day dose. Format: functional. The method, boiled down:
as §2

For assay [7], the system named is Rattus norvegicus. Kind of assay: In vivo inhibition of galactitol accumulation in the diaphragm of rats fed 20% galactose for 4 day at 90 mg/kg/day dose. It counts as functional. The method, boiled down:
as §2

In assay [8] the test system is Rattus norvegicus. Kind of assay: In vivo inhibition of galactitol accumulation in the sciatic nerve of rats fed 20% galactose for 4 day at 95 mg/kg/day dose; NS= No Significant inhibition of polyol accumulation. It counts as functional, organism-based.
For assay [9], the system named is Rattus norvegicus. Kind of assay: In vivo inhibition of galactitol accumulation in the sciatic nerve of rats fed 20% galactose for 4 day at 97 mg/kg/day dose. It counts as functional.
The subject of assay [10] is Rattus norvegicus. Kind of assay: In vivo inhibition of galactitol accumulation in the diaphragm of rats fed 20% galactose for 4 day at 97 mg/kg/day dose. It counts as functional. The essentials:
as §2

A word on the inhibition: it is how much of the control response was suppressed. Low values mean little suppression, high ones strong suppression.

In the case of `O=C(O)Cn1c(=O)c2cc(Br)ccc2n(Cc2ccc(Cl)c(Cl)c2)c1=O`, the figures for the inhibition in [1] and in [2] were 83% and 47%, respectively. Also, the figures for the Lowering with Rattus norvegicus [3] and with Rattus norvegicus [4] were 78% and 62%, respectively.

As to `O=C(O)Cn1c(=O)n(Cc2ccc(Cl)c(Cl)c2)c(=O)c2cc(Cl)ccc21`, the results for the inhibition in assay [1] and in [2] were 88% and 64%, respectively. In addition, the figures for the Lowering with Rattus norvegicus [5] and in the assay on Rattus norvegicus [6] were 68% and 38%, respectively.

As for `O=C(O)CN1CN(Cc2ccc(Br)cc2F)c2ccc(Cl)cc2C1=O`, the inhibition in assay [1] amounted to 51%; in assay [2], 23%. The Lowering was 38% in the assay with Rattus norvegicus [7] and “Not significant” with Rattus norvegicus [8].

Regarding `O=C(O)Cn1c(=O)c2cc(I)ccc2n(Cc2ccc(Br)cc2F)c1=O`, the inhibition in assay [1] is 83%; in assay [2] it was 64%. The Lowering was 64% in the assay on Rattus norvegicus [9] and 83% in the assay on Rattus norvegicus [10].
